Bioassay records deposited in PubChem by several laboratories.
FLuc inhib CS: firefly luciferase enzyme inhibitors, primary screen, artefact control for luciferase-based inhibitor screens, biochemical, luminescence, ATPLite; 10 min; Luciferin 4-monooxygenase (Photinus pyralis), P08659; inhibition, % at 10 µM; 200,000 tested, 1.5% active; AID 1006, 2008;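 active = inhibition above about 50% when tested at 10 µM, limit read from the data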
Target sequence (P08659 whole entry, looked up): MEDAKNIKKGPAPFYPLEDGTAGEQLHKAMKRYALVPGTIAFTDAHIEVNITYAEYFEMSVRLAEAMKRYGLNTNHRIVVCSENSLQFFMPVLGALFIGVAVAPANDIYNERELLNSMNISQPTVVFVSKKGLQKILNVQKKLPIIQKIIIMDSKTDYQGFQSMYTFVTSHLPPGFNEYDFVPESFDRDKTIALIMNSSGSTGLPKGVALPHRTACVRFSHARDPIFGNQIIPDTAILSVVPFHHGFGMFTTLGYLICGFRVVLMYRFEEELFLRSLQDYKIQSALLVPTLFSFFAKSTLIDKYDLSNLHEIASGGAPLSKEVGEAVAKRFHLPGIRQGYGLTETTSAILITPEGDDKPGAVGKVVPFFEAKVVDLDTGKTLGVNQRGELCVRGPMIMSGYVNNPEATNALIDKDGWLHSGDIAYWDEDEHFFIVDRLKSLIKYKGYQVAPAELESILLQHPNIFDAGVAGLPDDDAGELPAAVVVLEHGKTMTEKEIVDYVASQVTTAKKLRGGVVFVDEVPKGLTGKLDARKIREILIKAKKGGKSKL
STAT1 blocker: STAT1 signaling inhibitors, primary screen, cell-based, HTS, luciferase reporter; NIH 3T3 STAT1-luciferase reporter, IFN-gamma, luminescence; inhibition, % at 5.5 µM; 200,000 tested, 0.35% active; AID 920, 2007;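 active = inhibition above a set limit, the mean inhibition across all tested compounds plus 3 SD, cut at about 34% in these data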;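 note: 0% = IFN-gamma with DMSO and 100% = IFN-gamma with 300 µM nifuroxazide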
STAT1 act: STAT1 signaling activators, primary screen, cell-based, HTS, luciferase reporter | NIH 3T3 STAT1-luciferase reporter, IFN-gamma, luminescence; 100% = IFN-gamma alone, no compound | activation (% of control), % at 5.5 µM | 200,000 tested, 2.6% active;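 active = activation above the screen-wide mean activation plus 3 SD, cut at about 130% in these data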;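 note: raw ratio to IFN-gamma control signal so 100% means no change and 0% no light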
STAT3 inh: IL-6 driven STAT3 reporter inhibitors, primary screen, U3A cells, luciferase, luminescence, MLSCN library; IL-6 STAT3-luciferase reporter; host cell line lacks STAT1; inhibition, % at 5.5 µM; 190,000 tested, 0.89% active; AID 862, 2007;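 active = inhibition above the mean inhibition across all screened compounds plus 3 SD, cut at about 44% in these data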;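 note: 0% = DMSO only wells and 100% = 100 µM nifuroxazide control wells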
STAT3 activator: IL-6 driven STAT3 reporter potentiators, primary screen, U3A cells, luciferase, luminescence, MLSCN library. IL-6 STAT3-luciferase reporter; 100% = signal with IL-6 EC80 alone. activation (% of control), % at 5.6 µM. 190,000 tested, 0.91% active. AID 871, 2007;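 active = activation above the screen-wide mean of compound activation plus 3 SD, cut at about 130% in these data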;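 note: 0% = background luminescence of wells with medium and substrate only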
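Material: human U3A cells carrying STAT3-luciferase construct. Measured by: reporter luminescence signal. Timing: compound 1 h, then IL-6 6 h at 37 °C.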
FLuc act counter: FLuc activators, initial screening, artefact control for FLuc-dependent activation tests, biochemical, ATPlite luminescence. Luciferin 4-monooxygenase (Photinus pyralis), P08659. ATPlite luciferase biochemical, 10 min; 0 = ATP-free wells, 1 = DMSO control. activation factor at 10 µM. 200,000 tested, under 10 active. AID 1027, 2008;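 active = luciferase activation factor, scaled between plate controls, of at least 2 with compound at 10 µM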
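assay system = Luciferase/luciferin detection reagent, cell-free biochemical luciferase assay | also added = ATP substrate | times = 10 min post-reagent at room temperature | measured by = luminescence from luciferase reaction | measure = luciferase activation, seen as luminescence increase over controls | benchmarks = low control with PBS replacing ATP, high control enzyme plus ATP without compound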
Active calls of the source: *. The list is not random: actives were taken first. Their share in the collection is about 4.9%.

`CC(C)N(N=Nc1ccc([N+](=O)[O-])cc1)C(C)C` gave FLuc inhib CS -4, STAT1 blocker 14, STAT1 act 87, STAT3 inh 11, STAT3 activator 94 and FLuc act counter 1.
Cc1cc(C)n(-c2nc3ccccc3c(=O)n2OCc2ccc(F)cc2)n1 was read as FLuc inhib CS 0, STAT1 blocker 10, STAT1 act 91, STAT3 inh -31, STAT3 activator 135* and FLuc act counter 1.
`O=C(/C=C\Nc1ccc2c(c1)OCO2)c1cccs1` gave FLuc inhib CS 96*, STAT1 blocker 65*, STAT1 act 40, STAT3 inh 90*, STAT3 activator 27 and FLuc act counter 0.
`COc1ccc(NC(=O)c2sc(SCc3ccccc3)nc2N)cc1` gave FLuc inhib CS -2, STAT1 blocker -9, STAT1 act 108, STAT3 inh 10, STAT3 activator 95 and FLuc act counter 1.
COc1cccc(C2CC(c3cccs3)=NN2S(C)(=O)=O)c1 (stereo not drawn) was read as FLuc inhib CS -2, STAT1 blocker 11, STAT1 act 90, STAT3 inh 3, STAT3 activator 106 and FLuc act counter 1.
For COc1ccc(/C=C/C(=O)c2ccccn2)cc1 the results were FLuc inhib CS 96*, STAT1 blocker -30, STAT1 act 127, STAT3 inh 9, STAT3 activator 94 and FLuc act counter 0.
COCC(=O)Nc1ccc(OCc2ccccc2)cc1 was read as FLuc inhib CS 17, STAT1 blocker -35, STAT1 act 131*, STAT3 inh 1, STAT3 activator 102 and FLuc act counter 0.8.
For Cc1ccccc1-c1nnc(-c2ccc(Cl)cc2)o1 the results were FLuc inhib CS 15, STAT1 blocker -49, STAT1 act 138*, STAT3 inh -11, STAT3 activator 109 and FLuc act counter 0.8.
`Cc1nc2cc(NC(=O)N3c4ccccc4CC3C)ccc2o1` (stereo not drawn) gave FLuc inhib CS 62*, STAT1 blocker -53, STAT1 act 146*, STAT3 inh -18, STAT3 activator 118 and FLuc act counter 0.4.
Cc1ccsc1/C=N/Nc1nc2ccccc2s1 was read as FLuc inhib CS 64*, STAT1 blocker -82, STAT1 act 181*, STAT3 inh -59, STAT3 activator 144* and FLuc act counter 0.4.
For Cc1cccn2cc(CNc3ccccc3)nc12 the results were FLuc inhib CS 4, STAT1 blocker -25, STAT1 act 123, STAT3 inh 8, STAT3 activator 98 and FLuc act counter 1.
Screening COc1ccc(NC(=O)c2csc3c2CCCC3)cc1 returned FLuc inhib CS 29, STAT1 blocker -47, STAT1 act 142*, STAT3 inh 10, STAT3 activator 94 and FLuc act counter 0.7.
Screening O=C(Nc1cccnc1)OC1CCCC1 returned FLuc inhib CS 5, STAT1 blocker 7, STAT1 act 93, STAT3 inh 2, STAT3 activator 104 and FLuc act counter 0.9.
For CC(=O)c1cccc(NC(=S)NC(=O)c2ccc(C)cc2)c1 the results were FLuc inhib CS 8, STAT1 blocker -39, STAT1 act 138*, STAT3 inh 12, STAT3 activator 91 and FLuc act counter 0.9.
CCOc1ccc(C(=O)NC2=NCCS2)cc1 was read as FLuc inhib CS 52*, STAT1 blocker -45, STAT1 act 139*, STAT3 inh 17, STAT3 activator 89 and FLuc act counter 0.5.
CC(=O)Nc1ccc(C(=O)Nc2nc(-c3cccnc3)cs2)cc1 was read as FLuc inhib CS 0, STAT1 blocker 4, STAT1 act 95, STAT3 inh 4, STAT3 activator 104 and FLuc act counter 1.
Screening COc1ccc(-c2nc3ccccc3c(=O)n2NC(=S)N(C)C)cc1 returned FLuc inhib CS -3, STAT1 blocker 8, STAT1 act 93, STAT3 inh 17, STAT3 activator 85 and FLuc act counter 1.
CCn1c(=O)c(C(=O)CN2CCN(S(=O)(=O)c3cc(C)ccc3C)CC2)c(N)n(Cc2ccccc2)c1=O was read as FLuc inhib CS -4, STAT1 blocker 8, STAT1 act 93, STAT3 inh 6, STAT3 activator 98 and FLuc act counter 1.
`O=C(NNC(=S)Nc1ccccc1)c1cccs1` gave FLuc inhib CS 44, STAT1 blocker -32, STAT1 act 130*, STAT3 inh -6, STAT3 activator 104 and FLuc act counter 0.6.
For O=C(CN1CCCN(Cc2ccc(F)cc2Cl)C1=O)NC1CCCC1 the results were FLuc inhib CS -4, STAT1 blocker -4, STAT1 act 103, STAT3 inh 3, STAT3 activator 100 and FLuc act counter 1.
`COc1ccc(-c2nc3c([nH]2)c(=O)n(C)c(=O)n3C)c(OC)c1` gave FLuc inhib CS 0, STAT1 blocker -2, STAT1 act 102, STAT3 inh -37, STAT3 activator 134* and FLuc act counter 1.
`Cc1ccc2oc(-c3ccco3)cc(=O)c2c1` gave FLuc inhib CS 34, STAT1 blocker -41, STAT1 act 138*, STAT3 inh 16, STAT3 activator 91 and FLuc act counter 0.7.
For COc1ccc(-n2ncc3c(NCc4ccc5c(c4)OCO5)ncnc32)cc1 the results were FLuc inhib CS -1, STAT1 blocker -14, STAT1 act 115, STAT3 inh -4, STAT3 activator 107 and FLuc act counter 1.
Screening COc1cc2c(cc1OC)CN(c1nc(-c3cccnc3)nc3ccccc13)CC2 returned FLuc inhib CS 0, STAT1 blocker 17, STAT1 act 84, STAT3 inh 21, STAT3 activator 88 and FLuc act counter 1.
`O=C(CCC(=O)N(CC(=O)NC1CCCCC1)Cc1cccs1)Nc1ccccn1` gave FLuc inhib CS -6, STAT1 blocker -2, STAT1 act 101, STAT3 inh 16, STAT3 activator 89 and FLuc act counter 1.1.
Screening CC1CCCCC1NC(=O)COC(=O)CNC(=O)c1cccc(F)c1 (stereo not drawn) returned FLuc inhib CS -2, STAT1 blocker -3, STAT1 act 102, STAT3 inh 19, STAT3 activator 86 and FLuc act counter 1.
